# An excerpt weighted towards active compounds, which were near 2.9% of everything screened.
# MEKK3 PB1 HTS: modulators of MEKK3-MEK5 PB1 binding, primary screen, biochemical, wildtype MEKK3, multiplex bead flow cytometry, Alexa488-MEK5. Mitogen-activated protein kinase kinase kinase 3 (Homo sapiens), Q99759. bead-based flow cytometry, Alexa488-MEK5 binding to MEKK3; actives lie on both sides; 0 = blocked by unlabeled MEK5, 100 = vehicle. binding response (% of control), % at 10 µM. actives 1.4% (n = 290,000). AID 1529, 2009;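 active means binding response more than 3 SD above or below the average of its plate-row segment, actives on both sides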;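 further: Alexa488 bead fluorescence after subtracting the streptavidin-only scavenger bead signal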
# UBC13 polyUb: UBC13 polyubiquitin chain formation inhibitors, primary screen, biochemical, TR-FRET, uHTS; inhibition, % at 20 µM; actives 0.47% (n = 330,000); AID 485273, 2010; in the data active means inhibition above about 45%, passing the limit was not always enough
# MEKK2wt PB1 HTS: modulators of MEK5 binding to wildtype MEKK2, primary screen, biochemical, multiplex bead flow cytometry, Alexa488-MEK5; Mitogen-activated protein kinase kinase kinase 2 (Homo sapiens), Q9Y2U5; Alexa488-MEK5 binding to MEKK2 WT; actives lie on both sides; binding response (% of control), % at 10 µM; actives 1.1% (n = 290,000); in the data active means binding response below about 67% or above about 130%
# MEKK2 mut-MEK5: MEK5 binding signal on mutant MEKK2 PB1, primary screen, biochemical, multiplex bead flow cytometry, Alexa488-MEK5; Alexa488-MEK5 binding to MEKK2 mutant; percent response, % at 10 µM; actives 0.35% (n = 290,000); in the data active means percent response above about 24%, passing the limit was not always enough
# Apaf-1 inh: inhibitors of human Apaf-1 apoptosome, primary screen, biochemical, DEVD-Rh110 fluorescence, uHTS | inhibition, % at 20 µM | reconstituted apoptosome caspase-3 activity | actives 0.71% (n = 330,000) | Apoptotic protease-activating factor 1 (Homo sapiens), O14727; active means inhibition of at least 40% at 20 µM;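 further: plate controls were DMSO wells for no effect and DEVD-CHO caspase inhibitor wells for full effect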
# Target sequence (O14727 whole entry, looked up): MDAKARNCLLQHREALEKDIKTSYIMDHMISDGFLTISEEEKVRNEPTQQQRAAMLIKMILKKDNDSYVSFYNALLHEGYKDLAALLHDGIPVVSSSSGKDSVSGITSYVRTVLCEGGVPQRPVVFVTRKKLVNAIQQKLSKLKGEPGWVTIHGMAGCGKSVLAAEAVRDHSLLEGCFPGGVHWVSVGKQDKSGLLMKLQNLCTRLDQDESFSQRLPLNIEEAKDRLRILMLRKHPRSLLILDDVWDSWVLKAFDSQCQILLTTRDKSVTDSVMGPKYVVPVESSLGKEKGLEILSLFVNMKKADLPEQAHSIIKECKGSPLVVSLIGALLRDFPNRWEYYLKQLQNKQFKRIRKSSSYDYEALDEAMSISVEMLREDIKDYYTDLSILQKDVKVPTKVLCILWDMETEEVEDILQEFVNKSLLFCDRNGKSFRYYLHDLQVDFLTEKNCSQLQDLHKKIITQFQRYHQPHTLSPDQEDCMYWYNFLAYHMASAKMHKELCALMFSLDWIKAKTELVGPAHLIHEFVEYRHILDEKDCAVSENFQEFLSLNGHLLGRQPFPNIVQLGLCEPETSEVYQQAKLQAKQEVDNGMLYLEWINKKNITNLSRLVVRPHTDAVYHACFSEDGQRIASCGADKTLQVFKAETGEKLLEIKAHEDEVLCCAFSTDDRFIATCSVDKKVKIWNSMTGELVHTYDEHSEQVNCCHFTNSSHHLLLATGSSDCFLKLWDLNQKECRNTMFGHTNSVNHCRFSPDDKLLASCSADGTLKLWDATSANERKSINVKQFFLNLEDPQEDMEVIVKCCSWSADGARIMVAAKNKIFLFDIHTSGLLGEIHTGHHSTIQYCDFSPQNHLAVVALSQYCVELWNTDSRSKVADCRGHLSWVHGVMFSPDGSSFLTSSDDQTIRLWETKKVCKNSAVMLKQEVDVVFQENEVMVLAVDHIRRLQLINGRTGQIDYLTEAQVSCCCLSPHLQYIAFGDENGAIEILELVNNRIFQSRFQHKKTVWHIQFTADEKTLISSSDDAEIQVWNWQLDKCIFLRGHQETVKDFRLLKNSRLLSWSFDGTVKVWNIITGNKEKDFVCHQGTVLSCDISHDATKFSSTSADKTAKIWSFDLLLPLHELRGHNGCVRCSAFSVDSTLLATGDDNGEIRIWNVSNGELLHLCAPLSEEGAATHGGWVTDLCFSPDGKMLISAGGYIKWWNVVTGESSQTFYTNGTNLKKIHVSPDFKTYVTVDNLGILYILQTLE
#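 detection = Rh110 fluorescence intensity | test system = biochemical Apaf-1 apoptosome reconstitution | also added = cytochrome c and DEVD-Rh110 substrate | schedule = 30 min plus 50 min, RT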
# MEKK2wt confirm: modulators of MEK5 binding to wildtype MEKK2, confirmation, biochemical, single concentration, multiplex bead flow cytometry | shares compounds with MEKK3 PB1 HTS | Alexa488-MEK5 binding to MEKK2 WT; actives lie on both sides | binding response (% of control), % at 10 µM | actives 2.4% (n = 5,900); in the data active means binding response below about 16% or above about 210%; inactive means in between
# MEKK2mut confirm: mutant MEKK2 PB1-MEK5 binding signal retest – biochemical, single concentration, multiplex bead flow cytometry, confirmation. Alexa488-MEK5 binding to MEKK2 mutant. actives 2% (n = 5,900). percent response, % at 10 µM. shares compounds with MEKK3 PB1 HTS; in the data active means percent response mostly above about 71%, no sharp cut-off; inactive means mostly below about 38%;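 further: higher means compound restores mutant binding toward wildtype level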
# MEKK3-MEK5 inh: MEKK3 wild-type PB1 binding to MEK5, inhibitors, confirmation, biochemical, bead multiplex flow cytometry, single concentration, wildtype | shares compounds with MEKK3 PB1 HTS | AID 1894, 2009 | binding response (% of control), % at 10 µM | actives 1.8% (n = 5,900) | Alexa488-MEK5 binding to MEKK3; stronger effect = lower value;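 active means binding response below 72% of control, or above a set upper limit, though filed actives all read lower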;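 further: 100% = DMSO only wells and 0% = binding blocked by excess unlabeled MEK5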
# Active calls of the source: *; nt = no result shown; [ ] = dose if it differs, or a comment.
SMILES,MEKK3 PB1 HTS,UBC13 polyUb,MEKK2wt PB1 HTS,MEKK2 mut-MEK5,Apaf-1 inh,MEKK2wt confirm,MEKK2mut confirm,MEKK3-MEK5 inh
COc1ccc(CSCC(=O)Nc2ccccc2)cc1[N+](=O)[O-],99.0,3.0,104.0,1.0,5.2,nt,nt,nt
Cc1ccc2sc(NC(=O)CN3C(=O)c4ccccc4C3=O)nc2c1C,108.0,9.2,100.0,-3.0,14.1,nt,nt,nt
CC(C)c1ccc(/C=C(\NC(=O)c2ccccc2)C(=O)NCCCN2CCOCC2)cc1,97.0,5.3,101.0,1.0,-20.7,nt,nt,nt
Cc1onc(-c2ccccc2)c1-c1csc(N/N=C/c2ccccc2)n1,68.0*[inhibitor],-13.6,74.0,-17.0,10.6,99.0,-1.0,99.0
COc1cccc(Oc2nc(-c3ccncc3)nc3ccccc23)c1,99.0,-2.9,99.0,5.0,29.1,nt,nt,nt
O=C(O)c1cccc(N2C(=O)c3ccc(Oc4ccc(Cl)cc4)cc3C2=O)c1,98.0,-10.3,98.0,-2.0,0.4,nt,nt,nt
CC(C)(C)c1cc[n+](/C(C(=S)NC2CC2)=C(/[O-])c2ccc(Cl)s2)cc1,81.0*[inhibitor],-14.3,80.0,-2.0,5.0,95.0,-7.0,97.0
CC1(C)C2([N+](=O)[O-])CN3CC1([N+](=O)[O-])CN(C2)C3c1ccccc1 (centres undefined),101.0,10.0,102.0,-4.0,-8.4,nt,nt,nt
CCCOc1ccc(C(=O)NCCC(=O)NCCCC(=O)O)cc1,130.0*,6.2,124.0,22.0,-6.0,100.0,1.0,95.0
O=[N+]([O-])c1ccccc1CN1CCN(Cc2ccccn2)CC1,2.0*[inhibitor],-4.0,1.0*[inhibitor],-84.0,-7.2,97.0,-3.0,96.0
O=C(COC(=O)c1cncc(Br)c1)NC1CCCCCC1,99.0,-5.6,84.0,-8.0,0.7,nt,nt,nt
CCOc1cccc(C(=O)Nc2ccc(N3CCCC3)cc2)c1,107.0,-7.3,144.0*,9.0,27.1,113.0,5.0,104.0
COc1ccc(S(=O)(=O)N2CCOC23CCN(S(=O)(=O)c2cc(C)ccc2OC)CC3)cc1,nt,5.3,nt,nt,13.0,nt,nt,nt
CC(C)CCNC(=S)Nc1ccc(Br)cc1,85.0,7.6,92.0,-2.0,-6.7,nt,nt,nt
Cc1cccc(C(=O)NC(=S)NNC(=O)c2ccccc2Cl)c1,107.0,-36.8,104.0,-1.0,-0.7,nt,nt,nt
O=C(NN=C1CCCCCCCCCCC1)c1cccc(S(=O)(=O)N2CCOCC2)c1,87.0,-6.5,93.0,-6.0,-2.4,nt,nt,nt
O=C(Oc1ccc(/C=N/NC(=O)c2ccccc2O)cc1)c1ccccc1,103.0,-1.0,98.0,3.0,-2.2,nt,nt,nt
CCOC(=O)CSc1ncnc2c1sc1nc(N3CCOCC3)c3c(c12)CCCC3,82.0*[inhibitor],10.4,93.0,-12.0,16.8,98.0,-1.0,104.0
N#Cc1ccc(/C=N/NC(=O)c2ccccc2F)cc1,115.0,5.7,140.0*,47.0,-2.7,101.0,-1.0,102.0
CCCCCOc1ccc2oc(=O)c3c(c2c1)CCCN3C(=O)CN1CCCC(C(=O)OCC)C1 (centres undefined),2.0*[inhibitor],5.1,2.0*[inhibitor],-14.0,37.9,96.0,-2.0,102.0
CCCCN1C(=O)/C(=C/C=C2\Oc3ccccc3N2CC)SC1=S,69.0*[inhibitor],nt,35.0*[inhibitor],-13.0,nt,40.0,-38.0,79.0
COc1cc(CNCc2ccccc2)cc(Cl)c1OC,100.0,8.9,99.0,0.0,-7.6,nt,nt,nt
CS(=O)(=O)N(CC(=O)N1CCCCC1)c1ccc(Cl)c(C(F)(F)F)c1,97.0,1.6,71.0*[inhibitor],2.0,-5.6,98.0,0.0,101.0
CC1=C(C(=O)Nc2ccccc2)C(c2ccc(C)o2)n2c(s/c(=C/c3ccccc3)c2=O)=N1 (centres undefined),82.0*[inhibitor],-21.4,86.0,-11.0,11.0,96.0,-4.0,99.0
CN1CCN(c2ccc(C(F)(F)F)cc2NC(=O)Nc2ccccc2)CC1,109.0,22.1,150.0*,18.0,10.0,159.0,39.0,110.0
SMILES,MEKK3 PB1 HTS,UBC13 polyUb,MEKK2wt PB1 HTS,MEKK2 mut-MEK5,Apaf-1 inh,MEKK2wt confirm,MEKK2mut confirm,MEKK3-MEK5 inh
COc1ccc(C2=NN(C(=O)CSc3nc4ccccc4s3)C(c3ccc(OC)cc3)C2)cc1 (centres undefined),148.0*,-2.2,99.0,0.0,16.5,87.0,-6.0,92.0
Cc1nc(C)c(C(=O)Nc2cccc(Cl)c2)o1,77.0*[inhibitor],0.3,84.0,-6.0,-17.2,103.0,4.0,101.0
O=C(C1=C(Nc2ccccc2)c2ccccc2S(=O)(=O)N1)c1ccccc1,64.0*[inhibitor],-63.2,85.0,-2.0,25.0,95.0,-7.0,103.0
Cc1ccccc1SCC(=O)OCC(=O)N(C)c1c(N)n(Cc2ccccc2)c(=O)[nH]c1=O,nt,-2.0,nt,nt,7.9,nt,nt,nt
COc1cc(N)c(Cl)cc1C(=O)OCC(=O)N1CCCCCC1,nt,6.0,nt,nt,-5.7,nt,nt,nt
O=C(NCC1CCCO1)c1ccc(COc2ccccc2Br)cc1 (centres undefined),96.0,-0.9,97.0,1.0,-10.3,nt,nt,nt
CC(C)c1ccc(C2N3CC4([N+](=O)[O-])CN2CC([N+](=O)[O-])(C3)C4(C)C)cc1 (centres undefined),71.0*[inhibitor],6.6,95.0,-1.0,-14.4,95.0,-8.0,96.0
Cc1c(C(=O)Nc2ccc(Oc3ccccc3)cc2)sc2nc3n(c(=O)c12)CCC3,77.0*[inhibitor],19.0,87.0,-10.0,14.6,99.0,-7.0,100.0
COc1ccc(-n2c(=O)c3ccccc3n(CC(=O)NC3CCCCC3)c2=O)cc1,124.0*,0.7,121.0,4.0,-1.9,104.0,2.0,102.0
O=c1[nH]c(/C=C/c2cccc3ccccc23)nc2ccccc12,99.0,-5.9,95.0,1.0,9.8,nt,nt,nt
O=C(Nc1ccccc1F)N1CCc2ccccc2C1,102.0,-1.5,103.0,1.0,-2.3,nt,nt,nt
COc1cccc(CN2CCCCC2C(=O)O)c1 (centres undefined),40.0*[inhibitor],-6.7,60.0,-26.0,-5.5,98.0,3.0,98.0
CC1CCN(S(=O)(=O)c2ccc(NC(=O)Cc3ccccc3)cc2)CC1,0.0*[inhibitor],6.2,-5.0*[inhibitor],-40.0,10.9,100.0,-4.0,99.0

# High-throughput results (PubChem)
